Assay [1] can be described thus: inhibitors of TNFa-induced NFkB p65 translocation, primary screen, imaging, HUVEC, MLSMR starter and 10KST1 sets (AID 438;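 active means inhibition above 20% together with a positive visual image hit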;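 further: compound added about 3h40 before a 20 min TNFalpha stimulation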;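 on inhibition: signal is the nuclear over cytoplasmic p65 intensity ratio per well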). Particulars: HUVEC TNFa-induced p65 nuclear translocation; cell count: measured here: nuclei count (cytotoxicity indicator), at 2.08 µM; inhibition: at 2 µM, stronger effect = higher value, 0% TNFa-plus-vehicle, 100% no-TNFa wells.
A short description of assay [2]: inhibitors of E-selectin induction by TNFa, primary screen, imaging, HUVEC, immunofluorescence, MLSMR starter and 10KST1 sets (AID 487;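 active means visually confirmed hit in the image check and inhibition above 20%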;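 on inhibition: signal is fraction of cell area covered by stained E-selectin grains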;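 on nuclei count: 100% = median nuclei count of all wells on the same plate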). Particulars: HUVEC TNFalpha-induced E-selectin immunofluorescence imaging, at 2 µM; inhibition: stronger effect = higher value; nuclei count: measured here: cell number, toxicity.
Assay [3] in a line: DUSP6 inhibitors restoring Erk phosphorylation by chemical complementation, primary imaging in DUSP6-transfected HeLa (AID 609;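 active means compounds giving at least 50% inhibition in the cell-based MKP-3 phosphatase rescue imaging test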;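 on inhibition: phospho-Erk level distribution per well compared with pooled transfected vehicle control wells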). Particulars: HeLa MKP-3 transfected, phospho-Erk imaging KS statistic, at 10 µM, cells stimulated with TPA for 15 min.
The target of assay [4] is Dual specificity protein phosphatase 6 (Homo sapiens) (UniProt Q16828). The description is as above. Particulars: HeLa MKP-3 transfected, phospho-Erk imaging KS statistic; at 10 µM; stronger effect = higher value; cells stimulated with TPA for 15 min.
Sequence of Dual specificity protein phosphatase 6 (Homo sapiens) (Q16828 whole entry, looked up): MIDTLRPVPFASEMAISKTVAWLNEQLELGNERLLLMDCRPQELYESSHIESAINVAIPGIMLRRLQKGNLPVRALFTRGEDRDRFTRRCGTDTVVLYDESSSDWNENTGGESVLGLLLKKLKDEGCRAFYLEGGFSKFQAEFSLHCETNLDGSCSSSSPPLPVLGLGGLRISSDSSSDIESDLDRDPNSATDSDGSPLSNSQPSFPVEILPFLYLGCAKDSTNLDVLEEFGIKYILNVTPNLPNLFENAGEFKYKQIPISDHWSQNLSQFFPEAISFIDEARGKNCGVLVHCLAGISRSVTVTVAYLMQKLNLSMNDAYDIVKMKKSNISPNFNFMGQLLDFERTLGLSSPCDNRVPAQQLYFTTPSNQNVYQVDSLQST
In assay [5] the target is Voltage-gated potassium channel subunit beta-2 (Rattus norvegicus) (UniProt P62483). Put plainly: KvBeta enzyme negative modulators, primary screen, biochemical, NADPH fluorescence (AID 622;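 active means fluorescence slope higher than the sample average by over 3 SD, cut at about -0.22 in these data, passing the limit was not always enough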;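 further: slope of raw intensity against log time taken from 70 to 1610 s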). Particulars: recombinant KvBeta, 4-cyanobenzaldehyde reduction, at 10 µM, stronger effect = higher value.
Sequence of Voltage-gated potassium channel subunit beta-2 (Rattus norvegicus) (P62483 whole entry, looked up): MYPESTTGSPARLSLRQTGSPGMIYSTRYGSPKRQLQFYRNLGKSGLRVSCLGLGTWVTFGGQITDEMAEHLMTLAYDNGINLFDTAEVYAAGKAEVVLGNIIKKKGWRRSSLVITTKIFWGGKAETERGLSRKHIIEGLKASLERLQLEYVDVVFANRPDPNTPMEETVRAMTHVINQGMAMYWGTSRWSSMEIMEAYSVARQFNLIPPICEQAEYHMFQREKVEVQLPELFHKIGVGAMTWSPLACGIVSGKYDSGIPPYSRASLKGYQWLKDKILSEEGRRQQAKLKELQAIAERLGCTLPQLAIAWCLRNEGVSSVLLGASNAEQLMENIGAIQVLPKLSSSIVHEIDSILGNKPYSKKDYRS
Assay [6] has the same target. Description: KvBeta positive modulators, primary screen, biochemical, NADPH fluorescence (AID 623).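 Further: fluorescence intensity change per second fitted from 20 to 320 s.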 Particulars: Recombinant KvBeta, NADPH fluorescence decrease slope, 10 min; at 10 µM; stronger effect = lower value.
In assay [7] the target is Alpha-2C adrenergic receptor (Homo sapiens) (UniProt P18825). Description: modulators of alpha2C/GIRK thallium flux, primary screen, cell-based, HEK293 alpha2C/GIRK1/2 (AID 624;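 active means fluorescence slope after compound addition differing from the mean of all screened samples at 99.7% confidence, in either direction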;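 further: slope of fluorescence ratio to pre-addition baseline per second over 15 to 24 s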). Particulars: thallium flux BTC fluorescence, at 10 µM, actives lie on both sides.
Sequence of Alpha-2C adrenergic receptor (Homo sapiens) (P18825 whole entry, looked up): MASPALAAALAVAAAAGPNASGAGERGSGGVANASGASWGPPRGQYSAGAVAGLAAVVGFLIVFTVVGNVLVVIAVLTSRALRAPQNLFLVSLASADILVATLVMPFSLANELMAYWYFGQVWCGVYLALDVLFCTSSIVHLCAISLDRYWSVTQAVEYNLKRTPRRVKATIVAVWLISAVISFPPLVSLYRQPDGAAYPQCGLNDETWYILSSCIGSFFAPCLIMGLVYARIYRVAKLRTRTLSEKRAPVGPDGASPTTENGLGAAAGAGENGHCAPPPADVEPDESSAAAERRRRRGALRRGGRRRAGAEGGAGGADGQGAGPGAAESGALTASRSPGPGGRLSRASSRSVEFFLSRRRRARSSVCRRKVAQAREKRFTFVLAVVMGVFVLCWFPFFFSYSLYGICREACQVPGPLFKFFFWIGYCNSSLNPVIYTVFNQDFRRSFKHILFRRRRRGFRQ
Assay [8] can be described thus: inhibitors of larval lipid processing in zebrafish, primary screen, whole organism, PED6 fluorescence, gall bladder and intestine (AID 686;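 active means a full or partial loss of lipid-probe fluorescence in the fish gall bladder, intestine or both, judged by eye; inactive means no fluorescence loss, or compound toxic to the fish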;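 further: larvae 5 to 7 days old with five fish per well; signal comes from phospholipase A2 cleavage of quenched PED6 carried via bile; overnight exposure to compound and PED6 before scoring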). Particulars: Zebrafish larvae PED6 lipid processing, fluorescence scoring; screened at 20 µM (by protocol). Put shortly:
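Doses: 20 µM single dose. Test system: live zebrafish larvae aged 5-7 days, whole organism. Quantity: five larvae per well. Measured by: By-eye fluorescence microscopy. Reagent: ingested quenched lipid PED6 at 100 nM. Read-out: visual per-well fluorescence inhibition score. Times: overnight exposure of larvae to compound plus PED6.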

Assay [9] can be described thus: inhibitors of Chlamydomonas gravitaxis, primary screen, whole organism, Chlamydomonas reinhardtii, WT vs cilia-less mutant, absorbance, 96-well (AID 463189;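 active means inhibition at or above 50% relative to wild type and mutant plate controls; inactive means inhibition below 50%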;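 further: 0% = wild type cc124 cells in DMSO and 100% = ciliumless bld1 mutant cells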). Particulars: OD600 absorbance, 2 days, at 10 µM, stronger effect = higher value.
The mark [10] stands for this setting: measured here: cell density z-score.
[11] abbreviates: measured here: nuclear c-Myc green intensity z-score.
Where [12] appears, read: measured here: nuclear pErk red intensity z-score, stronger effect = higher value.

SMILES strings stand for the structures. Calls of active or inactive are those of the source.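 How the source made its calls, unless noted: active means NADPH fluorescence slope more negative than the mean of all samples by about 3 SD, 99.7% confidence; inactive means the rest.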

The text below walks through data of PubChem BioAssay.

What is called inhibition is the relative decrease from the control value, in per cent.

For `CSc1nc(N)nc(SCC(=O)CC(=O)OC(C)C)c1C#N`, the cell count in [1] was 553. The inhibition in assay [1] is -7.1% (inactive); in assay [2] it was -118% (inactive); in [4], 16.8% (inactive); in [9], 11.6% (inactive). The nuclei count in assay [2] came to 212%. For the same molecule, the figures for the z-score in assay [3] (setting [10]), in assay [3] (setting [11]) and in [3] (setting [12]) were 0.352, -0.157 and -2.15, respectively. Also, the fluorescence slope in [5] is -0.372 (inactive). Also, the NADPH fluorescence slope in assay [6] is -4.1e-07 (inactive). Further, the slope in assay [7] is 0.00422 (inactive). In addition, the outcome in [8] was inactive.
In the case of `CC1CC(C(F)(F)F)n2ncnc2N1` (centres undefined), in assay [1], the cell count is 503. Moreover, the inhibition in assay [1] was -3.5% (inactive); in assay [2] it was -41.5% (inactive); in [4], 13.2% (inactive); in assay [9], 39.7% (inactive). The molecule also yielded a nuclei count in assay [2] of 134%. Moreover, the figures for the z-score in assay [3] (setting [10]), in assay [3] (setting [11]) and in assay [3] (setting [12]) were -0.241, 0.0915 and -0.288, respectively. For the same molecule, in assay [5], the fluorescence slope is -0.523 (inactive). Besides, the NADPH fluorescence slope in [6] was -4.4e-05 (inactive). In assay [7], the slope was 0.00582 (inactive). For the same molecule, the result in assay [8] was inactive.
As for `CCc1[nH]nc2c1C(c1ccc(Br)s1)C(C#N)=C(N)O2` (centres undefined), in assay [1], the cell count came out at 504. Besides, the inhibition was -7.7% (inactive) in assay [1], -85.9% (inactive) in assay [2], -8.27% (inactive) in [4] and 15.9% (inactive) in assay [9]. The nuclei count in assay [2] stood at 152%. The figures for the z-score in [3] (setting [10]), in assay [3] (setting [11]) and in [3] (setting [12]) were -0.154, 1.13 and -0.858, respectively. Further, the fluorescence slope in assay [5] was -0.312 (inactive). For the same molecule, the NADPH fluorescence slope in assay [6] is 1.7e-05 (inactive). In addition, in [7], the slope was 0.00536 (inactive). In assay [8], the call was inactive.
`Cc1c(CCC#N)c(N2CCCCC2)n2c(nc3ccccc32)c1C#N`: the cell count in assay [1] stood at 547. In addition, the inhibition in [1] is -20.4% (inactive); in assay [2], -116% (inactive); in assay [4] it was -6.06% (inactive); in [9], 4.74% (inactive). The nuclei count in [2] was 155%. The z-score in assay [3] (setting [10]) is 0.117; in assay [3] (setting [11]), -1.2; in [3] (setting [12]), -0.217. In addition, the fluorescence slope in assay [5] was -0.341 (inactive). Moreover, the NADPH fluorescence slope in assay [6] is -2.7e-05 (inactive). For the same molecule, in [7], the slope is 0.00724 (inactive). In addition, the molecule was classed as inactive in assay [8].
`CC(C)C1Cc2c(C#N)c(N)n(C)c(=S)c2CO1` (centres undefined): the cell count in [1] stood at 548. For the same molecule, the inhibition in assay [1] is 1.3% (inactive); in assay [2], -204% (inactive); in assay [4], -8.76% (inactive); in assay [9], -8.05% (inactive). Also, the nuclei count in assay [2] was 134%. Further, the z-score in assay [3] (setting [10]) was -0.967; in [3] (setting [11]) it was 0.261; in assay [3] (setting [12]) it was 0.802. For the same molecule, the fluorescence slope in assay [5] was -0.509 (inactive). Besides, the NADPH fluorescence slope in assay [6] is -4e-05 (inactive). Moreover, the slope in [7] was 0.00431 (inactive). The call in assay [8] was inactive.
With `CCOC(=O)c1[nH]c2ccc(OC)cc2c1NC(=O)CCN1CCN(Cc2ccccc2)CC1`, the cell count in [1] is 541. Moreover, the inhibition was -11.2% (inactive) in assay [1], -92.4% (inactive) in assay [2], 1.12% (inactive) in assay [4] and 16.3% (inactive) in assay [9]. The molecule further displayed a nuclei count in assay [2] of 165%. In addition, the z-score was 1.87 in assay [3] (setting [10]), 1.32 in [3] (setting [11]) and -0.24 in assay [3] (setting [12]). Also, the fluorescence slope in [5] was -0.173 (inactive). Also, the NADPH fluorescence slope in assay [6] is -2.9e-05 (inactive). In addition, the slope in assay [7] is 0.00459 (inactive). The result in assay [8] was inactive.
On to `COCCOC(=O)C1=C(C)OC(N)=C(C#N)C1c1ccco1` (centres undefined), for which, in [1], the cell count was determined as 364. In addition, the inhibition was -7.8% (inactive) in assay [1], -269% (inactive) in [2], -13.5% (inactive) in assay [4] and 20.2% (inactive) in [9]. In assay [2], this molecule came in with a nuclei count of 165%. Moreover, the z-score was -0.623 in assay [3] (setting [10]), -0.763 in [3] (setting [11]) and 1.29 in assay [3] (setting [12]). For the same molecule, the fluorescence slope in [5] is -0.406 (inactive). Besides, in assay [6], the NADPH fluorescence slope was -4.7e-05 (inactive). Besides, in assay [7], the slope was 0.00481 (inactive). In assay [8], the molecule was called inactive.
Turning to `CCOc1nnnc2c1sc1nc(N3CCOCC3)c3c(c12)CC(C)(C)OC3`, in [1], the cell count turned out to be 579. Further, the inhibition in assay [1] is -3.2% (inactive); in assay [2], -78.7% (inactive); in assay [4], -6.86% (inactive); in [9], -7.31% (inactive). The molecule also gave a nuclei count in [2] of 116%. For the same molecule, the z-score in assay [3] (setting [10]) is -0.458; in [3] (setting [11]) it was -0.399; in [3] (setting [12]), -0.83. In [5], the fluorescence slope was -0.35 (inactive). Besides, the NADPH fluorescence slope in assay [6] was 1.4e-05 (inactive). Also, the slope in [7] was 0.00623 (inactive). Also, the call in [8] was inactive.
As for `CC1(C)Nc2ccc(O)cc2-c2c1ssc2=S`, the cell count in assay [1] turned out to be 403. In addition, the inhibition in assay [1] was -28.2% (inactive); in assay [2], -198% (inactive); in assay [4], -0.624% (inactive); in [9], -1.08% (inactive). Besides, the nuclei count in assay [2] stood at 193%. Further, the z-score in [3] (setting [10]) is -0.436; in [3] (setting [11]), -0.817; in [3] (setting [12]) it was -1.32. Further, in assay [5], the fluorescence slope was -0.316 (inactive). Moreover, the NADPH fluorescence slope in assay [6] is 3.7e-06 (inactive). In [7], the slope is 0.00209 (inactive). In addition, in assay [8], the outcome was inactive.
`CCCCC1CC1C(=O)Nc1ccc(OC)c(OC)c1` (centres undefined): the cell count in assay [1] is 421. For the same molecule, the inhibition is -0.9% (inactive) in assay [1], -42.1% (inactive) in assay [2], -8.95% (inactive) in [4] and 22% (inactive) in [9]. In assay [2], the nuclei count is 190%. Also, the z-score was -1.27 in assay [3] (setting [10]), -0.533 in assay [3] (setting [11]) and 0.586 in assay [3] (setting [12]). Moreover, the fluorescence slope in assay [5] is -0.39 (inactive). Also, in assay [6], the NADPH fluorescence slope was -2.3e-05 (inactive). Also, in assay [7], the slope was 0.00756 (inactive). Further, the molecule was called inactive in assay [8].
For the molecule `Oc1ccc2ccccc2c1/C=N/n1cnnc1`, in assay [1], the cell count is 538. For the same molecule, the inhibition is -5.9% (inactive) in [1], -57.1% (inactive) in [2], -2.91% (inactive) in [4] and -4.69% (inactive) in [9]. Moreover, the nuclei count in assay [2] was determined as 217%. Besides, the z-score in [3] (setting [10]) was 0.969; in assay [3] (setting [11]), 0.692; in assay [3] (setting [12]), -0.685. Also, in assay [5], the fluorescence slope is -0.356 (inactive). The NADPH fluorescence slope in assay [6] is -1.6e-05 (inactive). Further, the slope in [7] was 0.00487 (inactive). For the same molecule, in [8], the call was inactive.
In the case of `CN1CCN(C(=O)CSc2nc(-c3cccs3)ccc2C#N)CC1`, in [1], the cell count turned out to be 625. Besides, the inhibition in assay [1] was -11.3% (inactive); in [2], 21.9% (inactive); in assay [4], 6.04% (inactive); in assay [9], 21.2% (inactive). Besides, the nuclei count in [2] amounted to 138%. The results for the z-score in assay [3] (setting [10]), in [3] (setting [11]) and in assay [3] (setting [12]) were -0.668, -0.886 and -0.831, respectively. The fluorescence slope in assay [5] is -0.299 (inactive). In addition, in [6], the NADPH fluorescence slope was -1.3e-05 (inactive). Moreover, the slope in assay [7] is 0.00609 (inactive). In addition, the molecule was called inactive in assay [8].
With `O=C1c2ccccc2S(=O)(=O)N1CC(O)COc1ccc(Cl)cc1` (centres undefined), the cell count in [1] came out at 354. For the same molecule, the inhibition in [1] is -14.1% (inactive); in assay [2], -291% (inactive); in [4] it was 1.75% (inactive); in assay [9], 1.18% (inactive). In assay [2], this molecule yielded a nuclei count of 97%. Also, the z-score is 0.633 in assay [3] (setting [10]), 0.437 in assay [3] (setting [11]) and -1.99 in assay [3] (setting [12]). The fluorescence slope in assay [5] is -0.439 (inactive). The NADPH fluorescence slope in assay [6] was -8.9e-06 (inactive). Moreover, the slope in assay [7] is 0.00476 (inactive). Also, the molecule was classed as inactive in assay [8].
